According to ChEMBL document CHEMBL5042498, “Development of 3-(4-Chlorophenyl)-1-(phenethyl)urea Analogues as Allosteric Modulators of the Cannabinoid Type-1 Receptor: RTICBM-189 is Brain Penetrant and Attenuates Reinstatement of Cocaine-Seeking Behavior” (J Med Chem, 2022):
Activity calls are given as the source filed them. No cut-off for these calls is given here.

Key:
[1] = Toxicity in Sprague-Dawley rat assessed as reduction in locomotion at 10 mg/kg, ip; assay type: organism-based; conditions: in vivo
Method in brief: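 Rats received 10 mg/kg i.p. compound or vehicle 15 min before being placed in locomotion chambers, after at least three days of handling. Locomotor activity was recorded for 30 min and analysed by two-way ANOVA.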

Rattus norvegicus = assay: Attenuation of cocaine reinstatement in 7 day cocaine treated Sprague-Dawley rat assessed as reduction in cocaine seeking behaviour at 10 mg/kg, ip treated for 10 mins prior to administration of cocaine priming injection; assay type: functional, organism-based
Method in brief: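 Male Sprague-Dawley rats (280-300 g) with jugular catheters self-administered cocaine (0.75 mg/kg/inf, FR1 raised to FR5) in 2-h sessions for 14 days, then underwent 7 days of extinction. On the test day, compound (10 mg/kg) or vehicle was given 10 min before a priming cocaine injection (10 mg/kg i.p.), and lever responding was measured.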

[2] = AUC infinity in Sprague-Dawley rat brain 10 mg/kg, ip measured upto 24 hrs post dose by LC-MS/MS analysis
[3] = Metabolic stability in rat liver microsomes assessed as clearance in presence of NADPH measured upto 45 mins by LC-MS/MS analysis; assay type: ADME, Microsome; conditions: 0.75 h
Method in brief: (§1)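 Rat liver microsomes (0.5 mg/mL protein) in 100 mM potassium phosphate, pH 7.4, at 37 °C with 1 mM NADPH. Samples were taken at 0, 5, 15, 30 and 45 min, quenched with acetonitrile and analysed by LC/MS/MS. Half-life and clearance were derived from two independent experiments in duplicate.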

[4] = target: Cannabinoid receptor 2 (Homo sapiens) (UniProt P34972); assay: Agonist activity at human CB2 receptor CP55940-stimulated calcium mobilization at 10 uM incubated for 15 mins FLIPR assay relative to control; assay type: functional
Method in brief: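 CB2 agonist screen in CHO-RD-HGA16 cells stably expressing human CB2, loaded with Calcium 5 dye for 45 min at 37 °C. Cells were pretreated 15 min with vehicle, then the test compound was added at a single concentration. Fluorescence was read on FLIPR every 1 s for 90 s (485/525 nm). Response is expressed as % of CP55,940 Emax.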

Cannabinoid receptor 1 [5] = target: T1, Cannabinoid receptor 1 (Homo sapiens, UniProt P21554); assay: Antagonist activity at N-terminal tagged human CB1 receptor transfected with HEK293 cells assessed as forskolin-stimulated cAMP level in presence of CP55940 by BRET assay; assay type: functional, cell-based
Method in brief: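 HEK293 cells stably expressing hCB1 (3HA-tagged at Otago, untagged at RTI) are transiently transfected with the CAMYEL BRET cAMP sensor. Cells are serum-starved 30 min and given 5 μM coelenterazine H final. Compound dilutions are added together with 5 μM forskolin and 1 μM CP55,940. BRET (460/535) is read for about 20 min at 37 °C.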

[6] = Metabolic stability in rat liver microsomes assessed as half life in presence of NADPH measured upto 45 mins by LC-MS/MS analysis; assay type: ADME, Microsome; conditions: 0.75 h; method in brief: as §1
[7] = Tmax in Sprague-Dawley rat plasma at 10 mg/kg, ip measured upto 24 hrs post dose by LC-MS/MS analysis
[8] = Tmax in Sprague-Dawley rat brain at 10 mg/kg, ip measured upto 24 hrs post dose by LC-MS/MS analysis
[9] = AUC infinity in Sprague-Dawley rat plasma 10 mg/kg, ip measured upto 24 hrs post dose by LC-MS/MS analysis
Cannabinoid receptor 1 [10] = target: T1, Cannabinoid receptor 1; assay: Allosteric antagonist activity at human CB1 receptor expressed in CHO-RD-HGA16 cells overexpressing Galpha16 assessed as inhibition of CP55940-stimulated calcium mobilization incubated for 15 mins FLIPR assay; assay type: functional, cell-based
[11] = Plasma protein binding in rat; assay type: ADME, cell-free
[12] = Cmax in Sprague-Dawley rat plasma at 10 mg/kg, ip measured upto 24 hrs post dose by LC-MS/MS analysis
[13] = Cmax in Sprague-Dawley rat brain at 10 mg/kg, ip measured upto 24 hrs post dose by LC-MS/MS analysis
[14] = Apparent permeability across basolateral to apical side in MDCK-MDR1 cells at 10 uM measured upto 90 mins by LC-MS/MS analysis; assay type: ADME, cell-based, Canis lupus familiaris; conditions: dog, mdck-mdr1, 1.5 h
Method in brief: (§2)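 MDCK-MDR1 cells (passage 5) were grown 3 days on polycarbonate Transwell supports and equilibrated 30 min at 37 °C in HBSS with 10 mM HEPES and 0.25% BSA, pH 7.4, before TEER was measured. Test article at 10 μM was placed in the donor chamber (apical or basolateral), with light agitation at 37 °C. Receiver samples were taken at 30, 60 and 90 min and analysed by LC-MS/MS. Papp = (dQ/dt)/(A·Ci·60). References were atenolol, propranolol and digoxin.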

[15] = Aqueous solubility of compound; assay type: physicochemical; conditions: buffer
[16] = Clearance in Sprague-Dawley rat plasma at 10 mg/kg, ip measured upto 24 hrs post dose by LC-MS/MS analysis
[17] = Elimination half life in Sprague-Dawley rat plasma 10 mg/kg, ip measured upto 24 hrs post dose by LC-MS/MS analysis
[18] = Apparent permeability across apical to basolateral side in MDCK-MDR1 cells at 10 uM measured upto 90 mins by LC-MS/MS analysis; assay type: ADME, cell-based, Canis lupus familiaris; conditions: dog, mdck-mdr1, 1.5 h; method in brief: as §2
[19] = target: Cannabinoid receptor 2 (Homo sapiens) (UniProt P34972); assay: Antagonist activity at human CB2 receptor CP55940-stimulated calcium mobilization incubated for 15 mins FLIPR assay; assay type: functional; design: concentration or dose not given beside the values
Method in brief: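 CB2 antagonist screen in human CB2 CHO-RD-HGA16 cells loaded with Calcium 5 dye. Cells were pretreated 15 min at 37 °C with the test compound at a single concentration (10 μM), then challenged with CP55,940 at its EC80 during the FLIPR read (90 s, 485/525 nm). Response is expressed as % inhibition of the CP55,940 EC80 signal.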

Cannabinoid receptor 1 [20] = target: T1, Cannabinoid receptor 1; assay: Allosteric antagonist activity against human CB1 receptor expressed in HEK293 cells membrane measured after 60 mins by [35S]GTPgammaS binding assay; assay type: functional, cell membranes
Method in brief: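 Membranes from HEK293 cells expressing hCB1 are used in assay buffer (50 mM Tris, 3 mM MgCl2, 0.2 mM EGTA, 100 mM NaCl, 1 mg/ml BSA, pH 7.4). They are preincubated 10 min, then incubated 60 min at 30 °C with 30 μM GDP, 0.1 nM [35S]GTPγS, 100 nM CP55,940 and serially diluted compound (0.1% DMSO final). Nonspecific binding is set with 30 μM unlabeled GTPγS. Reactions are filtered. Data are normalized to CP55,940 alone and fitted by 3-parameter regression; mean of ≥3 experiments in duplicate.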

T1 sequence (P21554 whole entry): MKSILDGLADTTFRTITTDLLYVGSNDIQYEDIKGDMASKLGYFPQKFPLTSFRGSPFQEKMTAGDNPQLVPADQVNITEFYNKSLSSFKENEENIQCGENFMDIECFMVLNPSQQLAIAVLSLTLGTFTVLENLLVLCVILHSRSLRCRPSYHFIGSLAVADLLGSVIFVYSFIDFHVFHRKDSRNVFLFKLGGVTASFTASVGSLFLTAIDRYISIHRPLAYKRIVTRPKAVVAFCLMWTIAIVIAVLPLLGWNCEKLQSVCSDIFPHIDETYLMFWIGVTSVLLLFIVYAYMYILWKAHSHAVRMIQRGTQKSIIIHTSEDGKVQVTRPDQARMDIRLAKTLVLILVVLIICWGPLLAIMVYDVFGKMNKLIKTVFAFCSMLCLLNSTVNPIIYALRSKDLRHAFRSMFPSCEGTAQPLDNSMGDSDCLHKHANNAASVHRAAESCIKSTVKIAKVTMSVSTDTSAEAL
Chain of Cannabinoid receptor 2 (Homo sapiens) (P34972 whole entry): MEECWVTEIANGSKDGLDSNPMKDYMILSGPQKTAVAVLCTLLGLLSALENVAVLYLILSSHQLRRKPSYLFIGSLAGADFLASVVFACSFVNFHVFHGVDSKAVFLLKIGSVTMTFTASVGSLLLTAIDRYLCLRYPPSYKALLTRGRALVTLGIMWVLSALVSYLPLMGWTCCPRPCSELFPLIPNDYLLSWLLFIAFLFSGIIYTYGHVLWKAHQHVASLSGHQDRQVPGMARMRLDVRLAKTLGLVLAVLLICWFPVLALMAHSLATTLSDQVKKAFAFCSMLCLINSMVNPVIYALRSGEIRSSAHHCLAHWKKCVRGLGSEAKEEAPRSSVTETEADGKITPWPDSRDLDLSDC

SMILES: O=C(NCCc1cccc(Cl)c1)Nc1ccc(Cl)cc1
- Activity [1]: Non-Toxic
- Activity (Rattus norvegicus): Active
- AUC(0-inf) [2]: 1440 ng·h/mL
- CLH [3]: 99.3 µL/min/mg
- Emax [4]: < 20%
- IC50 (Cannabinoid receptor 1 [5]): 1510 nM
- t1/2 [6]: 14.9 min
- Tmax [7]: 24 min
- Tmax [8]: 24 min
- AUC(0-inf) [9]: 715 ng·h/mL
- IC50 (Cannabinoid receptor 1 [10]): 28.8 nM
- PPB [11]: 99.6%
- Cmax [12]: 288 ng/mL
- Cmax [13]: 595 ng/mL
- Papp [14]: 21.3 10^-6 cm/s
- solubility [15]: < 1 µM
- CL/F [16]: 241 mL/min/kg
- half-life [17]: 37.8 min
- Papp [18]: 19.2 10^-6 cm/s
- Activity [19]: < 35%
- IC50 (Cannabinoid receptor 1 [20]): 5130 nM
